Measured values reported in ChEMBL document CHEMBL2434950 (Eur J Med Chem, 2013).
In brackets after ≈: the same amount, converted by molar mass.

How the values were obtained:
[1] = Cytotoxicity against african green monkey Vero cells by Alamar blue assay; assay type: cell-based; settings: chlorocebus sabaeus, read-out: ED50 (the source's name)
Toxoplasma gondii [2] = assay: Antiparasitic activity against Toxoplasma gondii tachyzoites by fluorescence assay; assay type: functional; settings: read-out: ED50 (the source's name)
Outline: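 Red fluorescent protein-expressing tachyzoites were filtered (3 µm) and needle-passed, then seeded at 4×10^4/well onto confluent hTERT monolayers in DMEM-HG with 1% FBS, 2 mM glutamine and 1 mM pyruvate, at 37 °C. Drugs were serially diluted in the same medium. Plates were read daily from the bottom (ex 544/em 590 nm). EC50 came from the fit I = Imax·C/(EC50 + C), Imax 100%. Three experiments, each in triplicate.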

Trypanosoma cruzi [3] = assay: Antiparasitic activity against Trypanosoma cruzi amastigotes after 3 days by fluorescence assay; assay type: functional; settings: 72 h, read-out: ED50 (the source's name)
Outline: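 Gamma-irradiated (2000 Rads) Vero cells, 3.4×10^4/well in RPMI with 10% FBS, were kept overnight at 35 °C, 7% CO2. […] Serial dilutions were added at 5 concentrations up to 20 or 25 µM, each in quadruplicate, with a benznidazole control. Fluorescence was read at day 3, and IC50 was derived by non-linear regression.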

Trypanosoma cruzi [4] = assay: Ratio of compound ED50 to WC-9 ED50 for Trypanosoma cruzi amastigotes after 3 days by fluorescence assay; assay type: functional
Toxoplasma gondii [5] = assay: Antiparasitic activity against Toxoplasma gondii tachyzoites at 10 uM by fluorescence assay; assay type: functional
Trypanosoma cruzi [6] = assay: Antiparasitic activity against Trypanosoma cruzi EP epimastigotes; assay type: functional
[7] = Non-competitive inhibition of mitochondrial Trypanosoma cruzi SQS
[8] = Non-competitive inhibition of glycosomal Trypanosoma cruzi SQS

| Compound | EC50 (Trypanosoma cruzi [3]) | CC50 [1] | EC50 (Toxoplasma gondii [2]) | other results |
| --- | --- | --- | --- | --- |
| COc1cccc(Oc2ccc(OCCSC#N)cc2)c1 | 4.5 µM | > 50 µM | 6.7 µM |  |
| c1cncc(Oc2ccc(OCCOC3CCCCO3)cc2)c1 (stereo not given) | > 10 µM | > 50 µM |  | Activity (Toxoplasma gondii [5]): 3.25% |
| N#CSCCOc1ccc(Oc2cccnc2)cc1 | 7.4 µM | > 50 µM | 7.5 µM |  |
| N#CSCCOc1cccc(Oc2ccccc2)c1 | 11.2 µM | > 50 µM | 3.95 µM |  |
| COc1ccc(Oc2cccc(OCCSC#N)c2)cc1 | 10.1 µM | > 50 µM | 2.93 µM |  |
| N#CSCCOc1ccc(Oc2ccccc2)cc1 | 5 µM | > 50 µM | 4.8 µM | MIC (Trypanosoma cruzi [6]): 1 µM (≈ 0.271 µg/mL); IC50 [7]: 129 nM; Ki [7]: 129 nM; IC50 [8]: 88 nM; Ki [8]: 88 nM |
| O=C1C(O)=C([C@H]2CC[C@H](c3ccc(Cl)cc3)CC2)C(=O)c2ccccc21 [ATOVAQUONE] |  |  | 0.032 µM |  |

Further lines, with some results ahead:

| EC50 (Trypanosoma cruzi [3]) | Compound | CC50 [1] | EC50 (Toxoplasma gondii [2]) | other results |
| --- | --- | --- | --- | --- |
| > 10 µM | O=[N+]([O-])c1cccc(Oc2ccc(OCCOC3CCCCO3)cc2)c1 (stereo not given) | > 50 µM | 3.28 µM |  |
| 5.2 µM | N#CSCCOc1ccc(Oc2cccc([N+](=O)[O-])c2)cc1 | > 50 µM | 2.03 µM | Ratio ED50 (Trypanosoma cruzi [4]): 1.04 |
| 6.1 µM | COc1ccc(Oc2ccc(OCCSC#N)cc2)cc1 | > 100 µM | 3.81 µM |  |
| 1.75 µM | O=C(Cn1ccnc1[N+](=O)[O-])NCc1ccccc1 [BENZNIDAZOLE] |  |  |  |
